Test results: ChEMBL document CHEMBL1144782, “Isoindolo[2,1-a]quinoxaline derivatives, novel potent antitumor agents with dual inhibition of tubulin polymerization and topoisomerase I” (2008)
Where “and” joins values, the source holds several entries; their conditions need not be identical. Identical values can stand only once.

What was measured:
Type in all cases: functional
UO-31 = experiment: Antitumor activity against human UO31 cells
Method in brief: (§1)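 NCI 60-cell-line screen. Parameters were GI50 (50% net growth inhibition), TGI and LC50, each reported as –log molar concentration. Where an effect was not reached within the tested range, the highest tested concentration was used in the calculation.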

NCI-H226 = experiment: Antitumor activity against human NCI-H226 cells
Method in brief: (§2)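 Run by the NCI in its in vitro disease-oriented screen of about 60 human tumour cell lines. For each line it reports pGI50 (50% net growth inhibition), pTGI (total growth inhibition) and pLC50 (50% net cell death), each as –log molar concentration. Where an effect was not reached within the tested range, the highest tested concentration was used.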

SK-MEL-5 = experiment: Antitumor activity against human SKMEL5 cells; method in brief: as §2
CCRF-CEM [1] = experiment: Antitumor activity against human CCRF-CEM cells; method in brief: as §2
IGROV-1 = experiment: Antitumor activity against human IGROV1 cells; method in brief: as §2
HCC 2998 = experiment: Antitumor activity against human HCC2998 cells; method in brief: as §2
BT-549 = experiment: Antitumor activity against human BT549 cells; method in brief: as §2
HCT-116 = experiment: Antitumor activity against human HCT116 cells; method in brief: as §2
OVCAR-4 = experiment: Antitumor activity against human OVCAR4 cells; method in brief: as §2
A549 = experiment: Antitumor activity against human A549 cells; method in brief: as §2
LOX IMVI = experiment: Antitumor activity against human LOXIMVI cells; method in brief: as §2
CCRF-CEM [2] = experiment: Resistance index, Ratio of GI50 for human vinblastine-resistant CEM cells to GI50 for human CEM cells
SNB-75 = experiment: Antitumor activity against human SNB75 cells; method in brief: as §2
SR = experiment: Antitumor activity against human SR cells; method in brief: as §1
786-0 = experiment: Antitumor activity against human 786-0 cells; method in brief: as §2
CCRF-CEM [3] = experiment: Growth inhibition of human vinblastine-resistant CEM cells after 72 hrs by MTT assay
Method in brief: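 Growth inhibition by MTT after 72 h incubation. Resistant sublines: LoVoDoxo and MCF-7 MDR were kept in 0.1 µg/mL doxorubicin; CEMVbl-100 was selected against vinblastine. GI50 given as mean ± SEM of three independent experiments. Resistance index is resistant-line GI50 over parental GI50.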

MCF7 [4] = experiment: Cell viability against human MCF7 cells at 10 uM
KM12 = experiment: Antitumor activity against human KM12 cells; method in brief: as §2
NCI-H460 = experiment: Antitumor activity against human NCI-H460 cells; method in brief: as §2
MCF7 [5] = experiment: Antitumor activity against human MCF7 cells; method in brief: as §2
SNB-19 = experiment: Antitumor activity against human SNB19 cells; method in brief: as §2
[6] = Antitumor activity against human […] cells; method in brief: as §2
EKVX = experiment: Antitumor activity against human EKVX cells; method in brief: as §2
SF-539 = experiment: Antitumor activity against human SF539 cells; method in brief: as §2
UACC-257 = experiment: Antitumor activity against human UACC257 cells; method in brief: as §1
OVCAR-5 = experiment: Antitumor activity against human OVCAR5 cells; method in brief: as §2
[7] = read-out: Log LC50 (the source's name) (converted)

O=c1[nH]c2ccccc2n2cc3ccccc3c12
GI50 (UO-31): 12.6 µM
CC50 (UO-31; [7]): 56.2 µM
TGI (UO-31; read-out: pTGI (converted)): 26.9 µM
GI50 (NCI-H226): 2.88 µM
LC50 (50% net cell kill) (NCI-H226): 55 µM
TGI (NCI-H226; read-out: pTGI (converted)): 13.8 µM
GI50 (SK-MEL-5): 1.91 µM
LC50 (SK-MEL-5): 60.3 µM
TGI (SK-MEL-5; read-out: pTGI (converted)): 14.8 µM
GI50 (CCRF-CEM [1]): 5.89 µM
LC50 (CCRF-CEM [1]): > 100 µM
TGI (CCRF-CEM [1]; read-out: pTGI (converted)): 60.3 µM
GI50 (IGROV-1): 10.2 µM
CC50 (IGROV-1; [7]): 63.1 µM
TGI (IGROV-1; read-out: pTGI (converted)): 25.7 µM
GI50 (HCC 2998): 5.89 µM
LC50 (HCC 2998): 57.5 µM
TGI (HCC 2998; read-out: pTGI (converted)): 20.9 µM
GI50 (BT-549): 19.1 µM
LC50 (50% net cell kill) (BT-549): > 100 µM
TGI (BT-549; read-out: pTGI (converted)): 64.6 µM
GI50 (HCT-116): 2.14 µM
LC50 (HCT-116): 49 µM
TGI (HCT-116; read-out: pTGI (converted)): 12.3 µM
GI50 (OVCAR-4): 7.24 µM
LC50 (50% net cell kill) (OVCAR-4): > 100 µM
TGI (OVCAR-4; read-out: pTGI (converted)): 89.1 µM
GI50 (A549): 5.89 µM
CC50 (A549; [7]): > 100 µM
TGI (A549; read-out: pTGI (converted)): 32.4 µM
GI50 (LOX IMVI): 3.02 µM
LC50 (50% net cell kill) (LOX IMVI): 85.1 µM
TGI (LOX IMVI; read-out: pTGI (converted)): 12 µM
RatioGI50 (CCRF-CEM [2]): 0.8
GI50 (SNB-75): 13.5 µM and 1.91 µM
LC50 (SNB-75; Homo sapiens, SNB-75): > 100 µM
TGI (SNB-75; Homo sapiens, SNB-75, read-out: pTGI (converted)): 74.1 µM
GI50 (SR): 2.88 µM
LC50 (SR): > 100 µM
TGI (SR; read-out: pTGI (converted)): 7.76 µM
GI50 (786-0): 4.27 µM
CC50 (786-0; [7]): 55 µM
TGI (786-0; read-out: pTGI (converted)): 18.2 µM
GI50 (CCRF-CEM [3]): 3.8 µM
Activity (MCF7 [4]): 6%
GI50 (KM12): 19.1 µM
LC50 (50% net cell death) (KM12): 83.2 µM
TGI (KM12; read-out: pTGI (converted)): 39.8 µM
GI50 (NCI-H460): 7.76 µM
CC50 (NCI-H460; [7]): > 100 µM
TGI (NCI-H460; read-out: pTGI (converted)): > 100 µM
GI50 (MCF7 [5]): 10.5 µM
LC50 (50% net cell kill) (MCF7 [5]): > 100 µM
TGI (MCF7 [5]; read-out: pTGI (converted)): > 100 µM
GI50 (SNB-19): 8.91 µM
CC50 (SNB-19; [7]): > 100 µM
TGI (SNB-19; read-out: pTGI (converted)): > 100 µM
GI50 [6]: 0.955 µM
LC50 [6]: 58.9 µM
TGI ([6]; read-out: pTGI (converted)): 10.2 µM
GI50 (EKVX): 4.79 µM
LC50 (50% net cell kill) (EKVX): > 100 µM
TGI (EKVX; read-out: pTGI (converted)): 69.2 µM
GI50 (SF-539): 5.13 µM
LC50 (50% net cell kill) (SF-539): 75.9 µM
TGI (SF-539; read-out: pTGI (converted)): 22.4 µM
GI50 (UACC-257): 15.1 µM
LC50 (UACC-257): 72.4 µM
TGI (UACC-257; read-out: pTGI (converted)): 33.1 µM
GI50 (OVCAR-5): 10.5 µM
LC50 (50% net cell death) (OVCAR-5): > 100 µM
TGI (OVCAR-5; read-out: pTGI (converted)): 35.5 µM
